# Data published in article PMC7699451 (Drug Design, Development and Therapy, 2020).
# Where two headings read alike, the source gives them in different places.
# Experiments:
# [1] = Plasma pharmacokinetics at steady-state, LC-MS/MS, noncompartmental analysis; type: in vivo, human; settings: for MR, metabolic ratio (AUCτ,ss of metabolite/AUCτ,ss of parent) / AUCτ,ss / Cmax,ss / CLss/F / Ctrough,ss: mean ± SD, N = 34
# Outline: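 Oral DPP-4 inhibitor 5 mg once daily, alone for 7 days or with sulfonylurea 4 mg. Plasma was sampled pre-dose and at 1, 2, 3, 4, 5, 6, 8 and 12 h at steady state, spun at 1900 g (4°C, 10 min) and frozen below −70°C. LC-MS/MS was linear over 0.1–60 μg/L. Noncompartmental analysis: Cmax,ss observed; AUCτ,ss and CLss by the linear-log trapezoidal method.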
# [2] = cited from earlier work
# [3] = Urinary excretion of evogliptin at steady-state; type: in vivo, human; settings: for CL renal: human, urine and plasma, oral
# Outline: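 At steady state of oral DPP-4 inhibitor 5 mg once daily, urine was collected over 0–24 h and frozen below −70°C. Parent drug was measured by LC-MS/MS (linear 5–50,000 μg/L). feτ,ss was the amount excreted unchanged divided by that day's dose. Renal clearance was the amount excreted divided by plasma AUCτ,ss.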
# serum insulin = assay: Oral glucose tolerance test, serum insulin; type: in vivo, human; settings: OGTT 75 g glucose, steady-state; mean ± SD; N = 34
# Outline: (§1)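 Healthy Korean men aged 19–45 years (BMI 18–27 kg/m2) in a randomized, open-label, 3-period crossover study. Treatments were oral once daily: DPP-4 inhibitor 5 mg, sulfonylurea 4 mg, or both. After an overnight fast, subjects took 75 g glucose; serum glucose and insulin were sampled at 0, 0.25, 0.5, 1, 1.5, 2 and 3 h, at baseline (day −1) and at steady state. Peaks were read directly; areas used the linear trapezoidal method. Δ values subtracted baseline at each time point.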
# [4] = Safety and tolerability, adverse events; type: in vivo, human
# Outline: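 Adverse events, physical examinations, vital signs, 12-lead ECG and clinical laboratory tests were monitored throughout the crossover study in dosed healthy men. Investigators assessed whether each adverse event was related to treatment.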
# serum glucose = assay: Oral glucose tolerance test, serum glucose; type: in vivo, human; settings: OGTT 75 g glucose, steady-state, mean ± SD, N = 34
# Outline: as §1
# CYP enzymes = settings: ref unpublished in-house data; cited from earlier work
# [5] = EVO+GLI: evogliptin 5 mg and glimepiride 4 mg once daily
# [6] = EVO+GLI: evogliptin 5 mg and glimepiride 4 mg once daily, plasma
# [7] = EVO: evogliptin 5 mg once daily
# [8] = EVO: evogliptin 5 mg once daily, plasma
# [9] = GLI: glimepiride 4 mg once daily
# [10] = GLI: glimepiride 4 mg once daily, plasma
"MR, metabolic ratio (AUCτ,ss of metabolite/AUCτ,ss of parent) [1, 5]","AUCτ,ss [1, 6]","Cmax,ss [1, 6]","MR, metabolic ratio (AUCτ,ss of metabolite/AUCτ,ss of parent) [1, 7]","AUCτ,ss [1, 8]","Cmax,ss [1, 8]","CLss/F [1, 5]","Ctrough,ss [1, 6]","half-life ([1]; human, plasma, oral) [h]",SMILES,"AUEC, area under the serum insulin-time curve (serum insulin)","Emax, maximum serum insulin level (serum insulin)","ΔAUEC, difference in the area under the serum insulin-time curve from baseline (serum insulin)","ΔEmax, difference in maximum serum insulin level from baseline (serum insulin)","2 h PBG, 2 hour postprandial blood glucose (serum glucose)","AUGC, area under the serum glucose-time curve (serum glucose) [mg·h/dL]","ΔAUGC, difference in the area under the serum glucose-time curve from baseline (serum glucose)","ΔGmax, difference in maximum serum glucose level from baseline (serum glucose)",other results
0.09 ± 0.02 (0.04–0.13),10.1 ± 2.8 (5.5–17) μg·h/L,0.7 ± 0.2 (0.4–1.0) μg/L,0.09 ± 0.02 (0.03–0.12),9.8 ± 2.4 (6.3–14.6) μg·h/L,0.7 ± 0.2 (0.4–1.2) μg/L,–,–,–,"CC(C)(C)OC[C@@H]1C(=O)NCCN1C(=O)C[C@H](N)[C@@H](O)c1cc(F)c(F)cc1F [Evogliptin M7, 4(S)-hydroxyevogliptin]",–,–,–,–,–,–,–,–,–
0.1 ± 0.02 (0.05–0.13),10.4 ± 2.5 (6–17) μg·h/L,0.6 ± 0.2 (0.3–1) μg/L,0.09 ± 0.02 (0.04–0.13),10.3 ± 2.1 (6.8–14.7) μg·h/L,0.6 ± 0.2 (0.4–1.1) μg/L,–,–,–,"CC(C)(C)OC[C@@H]1C(=O)NCCN1C(=O)C[C@H](N)[C@H](O)c1cc(F)c(F)cc1F [Evogliptin M8, 4(R)-hydroxyevogliptin]",–,–,–,–,–,–,–,–,–
–,–,–,–,–,–,46.9 ± 8.3 (28.4–62.4) L/h,3.1 ± 0.7 (2.2–5.1) μg/L,23.6 ± 5.9,"CC(C)(C)OC[C@@H]1C(=O)NCCN1C(=O)C[C@H](N)Cc1cc(F)c(F)cc1F [Evogliptin, evogliptin]",91.1 ± 48.6 (31.4–265) μIU·h/mL,53.1 ± 25.2 (16.3–124.2) μIU/mL,−19.2 ± 46.6 (−179.9–36.1) μIU·h/mL,−20.4 ± 35.5 (−142.5–21.7) μIU/mL,114.7 ± 17.3 (83–164) mg/dL,334.9,−35.8 ± 39.2 (−137.6–18.5) mg·h/dL,−53.2 ± 32 (−162– −12) mg/dL,"Tmax, time to reach maximal plasma concentration ([2]; after oral administration): approximately 5 h; feτ,ss, fraction excreted unchanged in urine during the dosing interval ([3]; EVO: evogliptin 5 mg once daily, urine 0–24 h, mean ± SD, N = 34): 19.1 ± 7.2 (6.7–43.9) %; CL renal [3]: 148 mL/min; CL renal ([3]; 5 mg): 140 mL/min; Diarrhea: number of subjects who reported adverse drug reactions (number of ADRs) ([4]; N = 35): 1 (1); CLss/F [1, 7]: 45.6 ± 7.5 (26.5–56.1) L/h; Ctrough,ss [1, 8]: 3.3 ± 0.7 (2.2–5.6) μg/L; Day on which steady-state was achieved ([1]; evogliptin 5 mg once daily): 4 days; Tmax ([1]; human, plasma, oral): 3.5 h; AUC ([1]; human, plasma, oral, 5 mg): 113 ± 21.6 ng·h/mL; Cmax ([1]; human, plasma, oral, 5 mg): 6.7 ± 1.4 ng/mL; half-life ([1]; human, plasma, oral, 5 mg): 28.4 ± 8.9 h; Gmax, maximum serum glucose level (serum glucose; healthy male subjects): 136.7 mg/dL; AUGC, area under the serum glucose-time curve (serum glucose; listed as EVO): 334.9 ± 31.7 (260–406.5) mg·h/dL; Induction or inhibition of CYP enzymes (CYP enzymes): did not induce or inhibit CYP enzymes"
0.39 ± 0.1 (0.19–0.62),652.6 ± 197.7 (387–1331.4) μg·h/L,84.2 ± 19 (55.8–137) μg/L,–,–,–,–,–,–,"CCC1=C(C)CN(C(=O)NCCc2ccc(S(=O)(=O)NC(=O)NC3CCC(CO)CC3)cc2)C1=O (stereo not drawn) [Glimepiride M1, hydroxyglimepiride]",–,–,–,–,–,–,–,–,"MR, metabolic ratio (AUCτ,ss of metabolite/AUCτ,ss of parent) [1, 9]: 0.4 ± 0.11 (0.2–0.63); AUCτ,ss [1, 10]: 611.9 ± 180.7 (309.4–1179.5) μg·h/L; Cmax,ss [1, 10]: 81.3 ± 20.6 (47.7–135.3) μg/L"
–,–,–,–,–,–,2.5 ± 0.8 (1.2–4.5) L/h,4.2 ± 6.3 (0–24.7) μg/L,4.2 ± 2,"CCC1=C(C)CN(C(=O)NCCc2ccc(S(=O)(=O)NC(=O)N[C@H]3CC[C@H](C)CC3)cc2)C1=O [Glimepiride, glimepiride]",141.7 ± 65.5 (40.7–318.2) μIU·h/mL,86.4 ± 43.8 (29.7–248.4) μIU/mL,17.9 ± 60.1 (−174.5–157.2) μIU·h/mL,12.9 ± 45.2 (−109.2–122.1) μIU/mL,94.7 ± 23.9 (44–140) mg/dL,291.8,−67.5 ± 60 (−179.6–69.4) mg·h/dL,−68.9 ± 25.1 (−129– −22) mg/dL,"Tmax ([2]; after oral administration): ≤ 3 h; half-life [2]: 1.2 to 1.5 h; Number of AEs considered related to the investigational products ([4]; 35 subjects in safety assessment): five; Cold sweat: number of subjects who reported adverse drug reactions (number of ADRs) ([4]; N = 35): 1 (1); Dizziness: number of subjects who reported adverse drug reactions (number of ADRs) ([4]; N = 35): 1 (1); Hypoglycemia: number of subjects who reported adverse drug reactions (number of ADRs) ([4]; N = 35): 1 (1); Increased blood bilirubin: number of subjects who reported adverse drug reactions (number of ADRs) ([4]; N = 35): 1 (1); Nausea: number of subjects who reported adverse drug reactions (number of ADRs) ([4]; N = 35): 1 (1); CLss/F [1, 9]: 2.7 ± 1 (1.2–5.1) L/h; Ctrough,ss [1, 10]: 8.6 ± 10.9 (0–51.9) μg/L; AUC ([1]; human, plasma, oral, 4 mg): 1670 ± 624 ng·h/mL; Cmax ([1]; human, plasma, oral, 4 mg): 327 ± 98.5 ng/mL; half-life ([1]; human, plasma, oral, 4 mg): 4.7 ± 2.2 h; AUGC, area under the serum glucose-time curve (serum glucose; listed as GLI): 291.8 ± 48.5 (216.1–429.6) mg·h/dL"
